{"source": "ChEMBL document CHEMBL2086252", "about": "“Syntheses and evaluation of anticonvulsant activity of novel branched alkyl carbamates” (J Med Chem, 2012)", "key": {"Mus musculus [1]": {"test_system": "Mus musculus", "experiment": "Neurotoxicity in albino CF1 mouse assessed as minimal motor impairment at 30 mg/kg, ip after 0.5 hrs by rotarod test", "format": "toxicity, organism-based", "parameters": "dose 30 mg/kg, route intraperitoneal", "details": "in vivo", "method_in_brief": "(§1)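 Mice dosed ip at 30, 100 or 300 mg/kg, then tested 0.5 h and 4 h after administration in the MES or scMet test. Protection was recorded as animals protected over animals tested. Neurotoxicity was recorded as motor impairment or sedation, as animals affected over animals tested.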"}, "Rattus norvegicus [2]": {"test_system": "Rattus norvegicus", "experiment": "Protective index, ratio of TD50 for po dosed Sprague-Dawley albino rat by rotarod test to ED50 for po dosed Sprague-Dawley albino rat by subcutaneous metrazol seizures test", "format": "functional", "method_in_brief": "(§2)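 Protective index calculated as TD50/ED50, with TD50 and ED50 taken from the same species and dosing route.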"}, "Mus musculus [3]": {"test_system": "Mus musculus", "experiment": "Anticonvulsant activity in albino CF1 mouse assessed as protection against maximal electroshock-induced seizures at 100 mg/kg, ip after 4 hrs", "format": "functional, organism-based", "parameters": "dose 100 mg/kg", "method_in_brief": "as §1"}, "Rattus norvegicus [4]": {"test_system": "Rattus norvegicus", "experiment": "Neurotoxicity in Sprague-Dawley albino rat assessed as minimal motor impairment at 30 mg/kg, po by rotarod test", "format": "toxicity, organism-based", "parameters": "dose 30 mg/kg, route oral", "details": "in vivo", "method_in_brief": "(§3)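 Rats dosed orally. Anti-MES protection was scored as animals protected over animals tested at each time after dosing. Neurotoxicity was scored as motor impairment or sedation, as animals affected over animals tested.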"}, "Mus musculus [5]": {"test_system": "Mus musculus", "experiment": "Anticonvulsant activity in ip dosed albino CF1 mouse assessed as protection against subcutaneous metrazol-induced seizures", "format": "functional", "method_in_brief": "(§4)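 Quantitative testing: rats dosed orally or ip in MES and scMet tests, and mice dosed ip, including the 6 Hz (32 mA) psychomotor seizure test. ED50 and TD50 were reported in mg/kg with ranges in parentheses. Protective index was calculated as TD50/ED50.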"}, "Rattus norvegicus [6]": {"test_system": "Rattus norvegicus", "experiment": "Neurotoxicity in pilocarpine-induced status epilepticus Sprague-Dawley albino rat model assessed as minimal motor impairment at 100 mg/kg, ip after 2 hrs by rotarod test", "format": "toxicity, organism-based", "parameters": "dose 100 mg/kg, route intraperitoneal", "details": "in vivo"}, "Mus musculus [7]": {"test_system": "Mus musculus", "experiment": "Anticonvulsant activity in albino CF1 mouse assessed as protection against subcutaneous metrazol-induced seizures at 30 mg/kg, ip after 0.5 hrs", "format": "functional, organism-based", "parameters": "dose 30 mg/kg", "method_in_brief": "as §1"}, "Rattus norvegicus [8]": {"test_system": "Rattus norvegicus", "experiment": "Anticonvulsant activity in Sprague-Dawley albino rat assessed as protection against maximal electroshock-induced seizures at 30 mg/kg, po after 30 mins", "format": "functional, organism-based", "parameters": "dose 30 mg/kg", "method_in_brief": "as §3"}, "Mus musculus [9]": {"test_system": "Mus musculus", "experiment": "Neurotoxicity in albino CF1 mouse assessed as minimal motor impairment at 30 mg/kg, ip after 4 hrs by rotarod test", "format": "toxicity, organism-based", "parameters": "dose 30 mg/kg, route intraperitoneal", "details": "in vivo", "method_in_brief": "as §1"}, "Mus musculus [10]": {"test_system": "Mus musculus", "experiment": "Anticonvulsant activity in ip dosed albino CF-1 mouse assessed as protection against 6 Hz psychomotor seizure", "format": "functional", "details": "albino CF-1, ip", "method_in_brief": "as §4"}, "Mus musculus [11]": {"test_system": "Mus musculus", "experiment": "Protective index, ratio of TD50 for ip dosed albino CF1 mouse by rotarod test to ED50 for ip dosed albino CF1 mouse by subcutaneous metrazol seizures test", "format": "functional", "method_in_brief": "as §2"}, "Mus musculus [12]": {"test_system": "Mus musculus", "experiment": "Anticonvulsant activity in albino CF1 mouse assessed as protection against subcutaneous metrazol-induced seizures at 300 mg/kg, ip after 4 hrs", "format": "functional, organism-based", "parameters": "dose 300 mg/kg", "method_in_brief": "as §1"}, "Mus musculus [13]": {"test_system": "Mus musculus", "experiment": "Neurotoxicity in albino CF1 mouse assessed as minimal motor impairment at 100 mg/kg, ip after 0.5 hrs by rotarod test", "format": "toxicity, organism-based", "parameters": "dose 100 mg/kg, route intraperitoneal", "details": "in vivo", "method_in_brief": "as §1"}, "Mus musculus [14]": {"test_system": "Mus musculus", "experiment": "Anticonvulsant activity in albino CF1 mouse assessed as protection against subcutaneous metrazol-induced seizures at 100 mg/kg, ip after 0.5 hrs", "format": "functional, organism-based", "parameters": "dose 100 mg/kg", "method_in_brief": "as §1"}, "Rattus norvegicus [15]": {"test_system": "Rattus norvegicus", "experiment": "Neurotoxicity in pilocarpine-induced status epilepticus Sprague-Dawley albino rat model assessed as minimal motor impairment at 100 mg/kg, ip after 0.25 hr by rotarod test", "format": "toxicity, organism-based", "parameters": "dose 100 mg/kg, route intraperitoneal", "details": "in vivo"}, "Rattus norvegicus [16]": {"test_system": "Rattus norvegicus", "experiment": "Anticonvulsant activity in ip dosed Sprague-Dawley albino rat assessed as protection against pilocarpine-induced status epilepticus after 0.5 hrs", "format": "functional", "method_in_brief": "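Pilocarpine status epilepticus model in rats. Number and severity of convulsive seizures were observed behaviourally.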"}, "Rattus norvegicus [17]": {"test_system": "Rattus norvegicus", "experiment": "Protective index, ratio of TD50 for po dosed Sprague-Dawley albino rat by rotarod test to ED50 for po dosed Sprague-Dawley albino rat by maximal electroshock seizures test", "format": "functional", "method_in_brief": "as §2"}}, "note": "Active and inactive are the calls of the source. No cut-off for these calls is given here."}
{"smiles": "CCC(COC(N)=O)C(C)C", "note": "(racemic)", "values": [{"measurement": "Activity", "setting": "Mus musculus [1]", "value": "Non-toxic"}, {"measurement": "Ratio TD50/ED50", "setting": "Rattus norvegicus [2]", "value": 14}, {"measurement": "Activity", "setting": "Mus musculus [3]", "value": "inactive"}, {"measurement": "Activity", "setting": "Rattus norvegicus [4]", "value": "Non-toxic"}, {"measurement": "ED50", "setting": "Mus musculus [5]", "value": 120, "unit": "mg/kg"}, {"measurement": "Activity", "setting": "Rattus norvegicus [6]", "value": "Non-toxic"}, {"measurement": "Activity", "setting": "Mus musculus [7]", "value": "inactive"}, {"measurement": "Activity", "setting": "Rattus norvegicus [8]", "value": "inactive"}, {"measurement": "Activity", "setting": "Mus musculus [9]", "value": "Non-toxic"}, {"measurement": "ED50", "setting": "Mus musculus [10]", "value": 33, "unit": "mg/kg"}, {"measurement": "Ratio TD50/ED50", "setting": "Mus musculus [11]", "value": 2.9}, {"measurement": "Activity", "setting": "Mus musculus [12]", "value": "inactive"}, {"measurement": "Activity", "setting": "Mus musculus [13]", "value": "Non-toxic"}, {"measurement": "Activity", "setting": "Mus musculus [14]", "value": "inactive"}, {"measurement": "Activity", "setting": "Rattus norvegicus [15]", "value": "Toxic"}, {"measurement": "ED50", "setting": "Rattus norvegicus [16]", "value": 81, "unit": "mg/kg"}, {"measurement": "ED97", "setting": "Rattus norvegicus [16]", "value": 114, "unit": "mg/kg"}, {"measurement": "Ratio TD50/ED50", "setting": "Rattus norvegicus [17]", "value": 7.8}]}
